From ChEMBL document CHEMBL2069244 (Bioorg Med Chem Lett, 2012)
Activity calls are given as the source filed them. No cut-off for these calls is given here.

Columns and labels:
Mus musculus [1] = experiment: Anticonvulsant activity in mouse assessed as protection against subcutaneous pentylenetetrazole-induced seizures at 30 mg/kg, ip after 4 hrs; assay type: functional, organism-based; set-up: dose 30 mg/kg
Mus musculus [2] = experiment: Anticonvulsant activity in mouse assessed as protection against subcutaneous pentylenetetrazole-induced seizures at 30 mg/kg, ip after 0.5 hrs; assay type: functional, organism-based; set-up: dose 30 mg/kg
Mus musculus [3] = experiment: Anticonvulsant activity in mouse assessed as protection against maximal electroshock-induced seizures at 30 mg/kg, ip after 0.25 hrs; assay type: functional, organism-based; set-up: dose 30 mg/kg
In short: (§1)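 Mice dosed ip in 30% polyethylene glycol. Corneas pretreated with 1% tetracaine, then 60 Hz alternating current (50 mA) applied for 0.2 s via corneal electrodes. Protection means absence of the hindlimb tonic extensor component. Scored as number protected/number tested.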

Mus musculus [4] = experiment: Neurotoxicity in mouse at 30 mg/kg, ip after 4 hrs by 6Hz psychomotor seizure test; assay type: toxicity, organism-based; set-up: dose 30 mg/kg, route intraperitoneal; conditions: in vivo
In short: (§2)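 Mice dosed ip in 30% polyethylene glycol and placed on a rotorod at 6 rpm. An animal is scored toxic if it falls off three times within 1 min.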

Mus musculus [5] = experiment: Anticonvulsant activity in mouse assessed as protection against maximal electroshock-induced seizures at 300 mg/kg, ip after 4 hrs; assay type: functional, organism-based; set-up: dose 300 mg/kg; in short: as §1
Mus musculus [6] = experiment: Anticonvulsant activity in mouse assessed as protection against subcutaneous pentylenetetrazole-induced seizures at 300 mg/kg, ip after 4 hrs; assay type: functional, organism-based; set-up: dose 300 mg/kg
Mus musculus [7] = experiment: Neurotoxicity in mouse at 100 mg/kg, ip after 4 hrs by 6Hz psychomotor seizure test; assay type: toxicity, organism-based; set-up: dose 100 mg/kg, route intraperitoneal; conditions: in vivo; in short: as §2
Mus musculus [8] = experiment: Neurotoxicity in mouse at 100 mg/kg, ip after 0.5 hrs by 6Hz psychomotor seizure test; assay type: toxicity, organism-based; set-up: dose 100 mg/kg, route intraperitoneal; conditions: in vivo; in short: as §2
Mus musculus [9] = experiment: Anticonvulsant activity in mouse assessed as protection against maximal electroshock-induced seizures at 300 mg/kg, ip after 0.5 hrs; assay type: functional, organism-based; set-up: dose 300 mg/kg; in short: as §1
Mus musculus [10] = experiment: Anticonvulsant activity in mouse assessed as protection against maximal electroshock-induced seizures at 100 mg/kg, ip after 0.5 hrs; assay type: functional, organism-based; set-up: dose 100 mg/kg; in short: as §1
Mus musculus [11] = experiment: Anticonvulsant activity in mouse assessed as protection against maximal electroshock-induced seizures at 30 mg/kg, ip after 4 hrs; assay type: functional, organism-based; set-up: dose 30 mg/kg; in short: as §1
Mus musculus [12] = experiment: Neurotoxicity in mouse at 100 mg/kg, ip after 0.25 hrs by 6Hz psychomotor seizure test; assay type: toxicity, organism-based; set-up: dose 100 mg/kg, route intraperitoneal; conditions: in vivo; in short: as §2
Mus musculus [13] = experiment: Neurotoxicity in mouse at 100 mg/kg, ip after 1 hrs by 6Hz psychomotor seizure test; assay type: toxicity, organism-based; set-up: dose 100 mg/kg, route intraperitoneal; conditions: in vivo; in short: as §2
Mus musculus [14] = experiment: Neurotoxicity in mouse at 300 mg/kg, ip after 4 hrs by 6Hz psychomotor seizure test; assay type: toxicity, organism-based; set-up: dose 300 mg/kg, route intraperitoneal; conditions: in vivo; in short: as §2
Mus musculus [15] = experiment: Anticonvulsant activity in mouse assessed as protection against maximal electroshock-induced seizures at 30 mg/kg, ip after 6 hrs; assay type: functional, organism-based; set-up: dose 30 mg/kg; in short: as §1
Mus musculus [16] = experiment: Anticonvulsant activity in mouse assessed as protection against maximal electroshock-induced seizures at 30 mg/kg, ip after 2 hrs; assay type: functional, organism-based; set-up: dose 30 mg/kg; in short: as §1
Mus musculus [17] = experiment: Neurotoxicity in mouse at 100 mg/kg, ip after 2 hrs by 6Hz psychomotor seizure test; assay type: toxicity, organism-based; set-up: dose 100 mg/kg, route intraperitoneal; conditions: in vivo; in short: as §2
Mus musculus [18] = experiment: Anticonvulsant activity in mouse assessed as protection against subcutaneous pentylenetetrazole-induced seizures at 100 mg/kg, ip after 0.5 hrs; assay type: functional, organism-based; set-up: dose 100 mg/kg
Mus musculus [19] = experiment: Anticonvulsant activity in mouse assessed as protection against subcutaneous pentylenetetrazole-induced seizures at 300 mg/kg, ip after 0.5 hrs; assay type: functional, organism-based; set-up: dose 300 mg/kg
Mus musculus [20] = experiment: Anticonvulsant activity in mouse assessed as protection against maximal electroshock-induced seizures at 30 mg/kg, ip after 1 hr; assay type: functional, organism-based; set-up: dose 30 mg/kg; in short: as §1
Mus musculus [21] = experiment: Neurotoxicity in mouse at 30 mg/kg, ip after 0.5 hrs by 6Hz psychomotor seizure test; assay type: toxicity, organism-based; set-up: dose 30 mg/kg, route intraperitoneal; conditions: in vivo; in short: as §2
Mus musculus [22] = experiment: Anticonvulsant activity in mouse assessed as protection against maximal electroshock-induced seizures at 30 mg/kg, ip after 0.5 hrs; assay type: functional, organism-based; set-up: dose 30 mg/kg; in short: as §1
Mus musculus [23] = experiment: Neurotoxicity in mouse at 100 mg/kg, ip after 6 hrs by 6Hz psychomotor seizure test; assay type: toxicity, organism-based; set-up: dose 100 mg/kg, route intraperitoneal; conditions: in vivo; in short: as §2
Mus musculus [24] = experiment: Anticonvulsant activity in mouse assessed as protection against maximal electroshock-induced seizures at 100 mg/kg, ip after 4 hrs; assay type: functional, organism-based; set-up: dose 100 mg/kg; in short: as §1
Mus musculus [25] = experiment: Anticonvulsant activity in mouse assessed as protection against subcutaneous pentylenetetrazole-induced seizures at 100 mg/kg, ip after 4 hrs; assay type: functional, organism-based; set-up: dose 100 mg/kg

Compound: CCCc1cc(C(O)C(F)(F)F)ccc1O (stereo not given)
- Activity (Mus musculus [1]): inactive
- Activity (Mus musculus [2]): inactive
- Activity (Mus musculus [3]): inactive
- Activity (Mus musculus [4]): Non-toxic
- Activity (Mus musculus [5]): Active
- Activity (Mus musculus [6]): inactive
- Activity (Mus musculus [7]): Non-toxic
- Activity (Mus musculus [8]): Non-toxic
- Activity (Mus musculus [9]): Active
- Activity (Mus musculus [10]): inactive
- Activity (Mus musculus [11]): inactive
- Activity (Mus musculus [12]): Non-toxic
- Activity (Mus musculus [13]): Non-toxic
- Activity (Mus musculus [14]): Non-toxic
- Activity (Mus musculus [15]): inactive
- Activity (Mus musculus [16]): inactive
- Activity (Mus musculus [17]): Non-toxic
- Activity (Mus musculus [18]): inactive
- Activity (Mus musculus [19]): Active
- Activity (Mus musculus [20]): inactive
- Activity (Mus musculus [21]): Non-toxic
- Activity (Mus musculus [22]): inactive
- Activity (Mus musculus [23]): Non-toxic
- Activity (Mus musculus [24]): inactive
- Activity (Mus musculus [25]): inactive
